Data on one compound can be found in ChEMBL document CHEMBL1671864, “First assessment in humans of the safety, tolerability, pharmacokinetics, and ex vivo pharmacodynamic antimalarial activity of the new artemisinin derivative artemisone” (Antimicrob Agents Chemother, 2008).

Usually CL/F stands for the apparent clearance, not corrected for the fraction that reaches the circulation. Broadly, the MRT is the average time that molecules of a dose stay in the body. In general, half-life refers to the time needed for the level to fall by half in the phase considered. Lower therefore signals fast loss. As usually defined, the AUC is concentration integrated over time. A low value points to less exposure. As a reminder, the Tmax is the time from dosing to the highest level. In general, IC50 refers to the concentration that gives 50% inhibition.

SMILES strings stand for the structures. In brackets after ≈: the same amount, converted by molar mass.

Data set [1] can be described thus: Apparent oral clearance in healthy human at 30 mg, po administered as single ascending doses as solution during 10 hrs overnight fasting state. It is filed as ADME, organism-based. Particulars: in vivo. In outline: (§1)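 Single ascending oral doses in healthy Caucasian men, given fasted (10-h overnight) with 240 ml water: 10, 20, 30 or 40 mg as oral solution, or 80 mg as IR tablets. Parent plasma levels by LC/MS-MS over 0.25–14 h. Noncompartmental analysis: kel by terminal-phase least-squares regression, AUC extrapolated to infinity, CL/F = dose/AUC, V/F = CL/F÷kel.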

Data set [2] deals with Plasma. Description: Ratio of Ratio of AUC (0 to infinity) in healthy human plasma at 40 mg, po administered as two 20 mg immediate release tablets daily for 3 days during 10 hrs overnight fasting state measured after 1 day to Ratio of AUC (0 to infinity) in healthy human plasma at 40 mg, po administered as two 20 mg immediate release tablets daily for 3 days during 10 hrs overnight fasting state measured after 3 day. Particulars: in vivo. It is filed as ADME, organism-based. The procedure, abridged:
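Healthy Caucasian men took tablets daily for 3 days with 240 ml water after 10-h fast. Plasma sampled 0.25–14 h after first and last doses, artemisone measured by LC/MS-MS. Accumulation ratio is Cmax or AUC0-∞ after last dose divided by that after first dose. Noncompartmental analysis, geometric means with 95% CI.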

Data set [3] can be described thus: Mean residence time in healthy human at 40 mg, po administered as single ascending doses as solution during 10 hrs overnight fasting state. It is filed as ADME, organism-based. Particulars: in vivo. In outline:
(§2)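 Healthy Caucasian male volunteers, single oral dose with 240 ml water after a 10-h overnight fast. Heparinised venous blood was drawn predose and at 0.25–14 h. Plasma was stored frozen. Parent drug and metabolites M1–M3 were measured by LC/MS-MS (MRM, deuterated internal standard). Noncompartmental analysis gave Cmax observed, t1/2 = 0.693/kel (terminal regression) and MRT = AUMC/AUC. Values are geometric means.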

Data set [4] relates to Homo sapiens. Description: Toxicity in healthy human assessed as occurrence of clinically relevant changes in vital signs at 10 to 80 mg, po administered as single ascending doses during 10 hrs overnight fasting state. It is filed as organism-based. Particulars: in vivo. The procedure, abridged:
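Healthy Caucasian men received single ascending doses (10–40 mg solution, 80 mg tablets) or 3-day daily tablet courses, all fasting, with randomized placebo controls. Supine blood pressure, heart rate and resting 12-lead ECG were recorded before and after dosing.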

Data set [5] can be described thus: Apparent volume of distribution with respect to the bioavailability in healthy human at 80 mg, po administered as single immediate release tablets during 10 hrs overnight fasting state. Particulars: in vivo, read-out: Vc/F. It is filed as ADME, organism-based. In outline: as §1
Data set [6] is described as follows: Half life in healthy human plasma at 40 mg, po administered as two 20 mg immediate release tablets daily for 3 days during 10 hrs overnight fasting state measured after 1 day. It is filed as ADME, organism-based. The procedure, abridged: (§3)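 Healthy Caucasian males took tablets once daily for 3 days with 240 ml water after a 10-h fast. Heparinised blood was drawn predose and at 0.25–14 h after the first and last doses. Plasma parent drug and metabolites M1–M3 were measured by LC/MS-MS (MRM, deuterated internal standard). Noncompartmental analysis gave Cmax observed, t1/2 = 0.693/kel and MRT = AUMC/AUC. Values are geometric means.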

The nature of data set [7]: AUC in healthy human plasma at 80 mg, po administered as single immediate release tablets during 10 hrs overnight fasting state. It is filed as ADME, organism-based. Also on record: dose 80 mg, time < 10 hr, route oral. In outline: as §1
The nature of data set [8]: Tmax in healthy human plasma at 10 mg, po administered as single ascending doses as solution during 10 hrs overnight fasting state. It is filed as ADME, organism-based. In outline:
(§4)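 Healthy Caucasian male volunteers, randomized within each dose group against placebo, given a single oral solution with 240 ml water after a 10-h overnight fast. Plasma sampled predose and at 0.25–14 h, quantified by LC/MS-MS (MRM, deuterated internal standard). Tmax read directly from individual noncompartmental concentration–time data.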

The nature of data set [9]: Tmax in healthy human plasma at 20 mg, po administered as single ascending doses as solution during 10 hrs overnight fasting state. It is filed as ADME, organism-based. The procedure, abridged: as §4
Data set [10] can be described thus: Apparent oral clearance in healthy human at 40 mg, po administered as single ascending doses as solution during 10 hrs overnight fasting state. It is filed as ADME, organism-based. Particulars: in vivo. The procedure, abridged:
as §1

Data set [11] in a line: AUC in healthy human plasma at 20 mg, po administered as single ascending doses as solution during 10 hrs overnight fasting state. It is filed as ADME, organism-based. Also on record: time < 10 hr, dose 20 mg, route oral. The procedure, abridged:
as §1

The subject of data set [12] is Homo sapiens. Briefly: Toxicity in healthy human assessed as decrease in glutamate dehydrogenase level at 80 mg, po administered daily for 3 days as four 20-mg immediate-release tablets during 10 hrs overnight fasting state measured after 2 days last post treatment. It is filed as organism-based. Particulars: in vivo, 48 h.
Data set [13] in a line: Tmax in healthy human plasma at 80 mg, po administered as single immediate release tablets during 10 hrs overnight fasting state. It is filed as ADME, organism-based. The procedure, abridged: (§5)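 Healthy Caucasian male volunteers (n=6 active, 2 placebo, randomized), single 80 mg dose as four 20-mg tablets with 240 ml water after 10-h fast. Venous lithium-heparin plasma sampled predose and 0.25–14 h; analysed by LC/MS-MS (MRM, deuterated internal standard). Noncompartmental analysis; Tmax observed directly; MRT = AUMC/AUC with extrapolation to infinity via kel.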

The nature of data set [14]: Half life in healthy human plasma at 80 mg, po administered as single immediate release tablets during 10 hrs overnight fasting state. It is filed as ADME, organism-based. In outline: as §2
In data set [15] the test system is Plasmodium falciparum. Briefly: Antimalarial activity against Plasmodium falciparum K1 in human plasma assessed as inhibition of hypoxanthine uptake by intraerythrocytic malaria parasites by hypoxanthine incorporation assay. It is filed as functional, organism-based. In outline:
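K1 or TM90-C2A parasites were sorbitol-synchronized and cultured in RPMI 1640. Drug was diluted in drug-free human serum (0.04–40 ng/ml) or subject plasma was diluted twofold (8–8,192). Parasites were added at 2% hematocrit, 1% parasitemia (>95% rings), and [3H]hypoxanthine uptake was measured over 48 h. IC50 or ID50 came from concentration or dilution-response curves. Equivalent concentration = ID50 × IC50.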

Data set [16] in a line: Mean residence time in healthy human at 80 mg, po administered as four 20 mg immediate release tablets daily for 3 days during 10 hrs overnight fasting state measured after 3 day. Particulars: in vivo. It is filed as ADME, organism-based. The procedure, abridged: as §3
Data set [17] in a line: AUC in healthy human plasma at 30 mg, po administered as single ascending doses as solution during 10 hrs overnight fasting state. Also on record: time < 10 hr, dose 30 mg, route oral. It is filed as ADME, organism-based. In outline:
as §1

Data set [18] has as its system Homo sapiens. Description: Toxicity in healthy human assessed as occurrence of adverse event at 80 mg, po administered daily for 3 days as four 20-mg immediate-release tablets during 10 hrs overnight fasting state. It is filed as organism-based. Particulars: in vivo. In outline: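 3-day daily oral tablet dosing in healthy Caucasian men (8 active, 4 placebo per dose). Adverse events were collected by open questioning and spontaneous report. Severity was graded mild (daily activities unaffected), moderate (some interference) or severe (activities not completed).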

A short description of data set [19]: AUC in healthy human plasma at 40 mg, po administered as two 20 mg immediate release tablets daily for 3 days during 10 hrs overnight fasting state measured after 1 day. It is filed as ADME, organism-based. Details: time < 10 hr, dose 40 mg, route oral. In outline:
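Healthy Caucasian males took 40 mg (2×20-mg IR tablets) or 80 mg (4 tablets) orally daily for 3 days after a 10-h fast. Plasma parent drug was measured by LC/MS-MS from predose to 14 h after the first and third doses. Noncompartmental analysis: AUC by log-linear trapezoid extrapolated via kel, CL/F = dose/AUC, V/F = CL/F÷kel, geometric means.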

Data set [20] can be described thus: Apparent volume of distribution with respect to the bioavailability in healthy human at 20 mg, po administered as single ascending doses as solution during 10 hrs overnight fasting state. It is filed as ADME, organism-based. Particulars: in vivo, read-out: Vc/F. In outline: as §1
Data set [21] can be described thus: Half life in healthy human plasma at 40 mg, po administered as two 20 mg immediate release tablets daily for 3 days during 10 hrs overnight fasting state measured after 3 day. It is filed as ADME, organism-based. In outline:
as §3

Data set [22] in a line: Mean residence time in healthy human at 80 mg, po administered as single immediate release tablets during 10 hrs overnight fasting state. It is filed as ADME, organism-based. Particulars: in vivo. The procedure, abridged:
as §5

For `C[C@H]1[C@H](N2CCS(=O)(=O)CC2)O[C@@H]2O[C@@]3(C)CC[C@H]4[C@H](C)CC[C@@H]1[C@@]24OO3` [ARTEMIFONE], the CL/F is 6960 mL/min in data set [1] and 5640 mL/min in [10]. Besides, the Ratio in [2] is 104%. Moreover, the MRT came to 2.39 h in data set [3], 3.53 h in data set [16] and 2.64 h in [22]. Besides, the Activity entry in data set [4], in data set [12] and in [18] was “Non-toxic” each time. Also, the figures for the Vd/F in data set [5] and in [20] were 14.5 L/kg and 19.1 L/kg, respectively. The values for the half-life in data set [6], in data set [14] and in data set [21] were 3.36 h, 2.79 h and 4.37 h, respectively. Further, the AUC at 10 h is 282 ng·h/mL in data set [7], 65.7 ng·h/mL in data set [11], 71.8 ng·h/mL in data set [17] and 184 ng·h/mL in data set [19]. For the same compound, the values for the Tmax in [8], in [9] and in data set [13] were 0.25 h, 0.5 h and 0.875 h, respectively. For the same compound, in [15], the IC50 worked out at 0.6 ng/mL (≈ 1.49 nM).
